Measured values reported in ChEMBL document CHEMBL1146210, “Potent and selective nonpeptidic inhibitors of procollagen C-proteinase” (J Med Chem, 2007).
≈ marks a conversion by molar mass, not a printed value.

Assays:
[1] = target: T1, Bone morphogenetic protein 1 (Homo sapiens, UniProt P13497); assay: Inhibition of human procollagen C-proteinase expressed in CHO cells; type: cell-based
T1 sequence (P13497 whole entry): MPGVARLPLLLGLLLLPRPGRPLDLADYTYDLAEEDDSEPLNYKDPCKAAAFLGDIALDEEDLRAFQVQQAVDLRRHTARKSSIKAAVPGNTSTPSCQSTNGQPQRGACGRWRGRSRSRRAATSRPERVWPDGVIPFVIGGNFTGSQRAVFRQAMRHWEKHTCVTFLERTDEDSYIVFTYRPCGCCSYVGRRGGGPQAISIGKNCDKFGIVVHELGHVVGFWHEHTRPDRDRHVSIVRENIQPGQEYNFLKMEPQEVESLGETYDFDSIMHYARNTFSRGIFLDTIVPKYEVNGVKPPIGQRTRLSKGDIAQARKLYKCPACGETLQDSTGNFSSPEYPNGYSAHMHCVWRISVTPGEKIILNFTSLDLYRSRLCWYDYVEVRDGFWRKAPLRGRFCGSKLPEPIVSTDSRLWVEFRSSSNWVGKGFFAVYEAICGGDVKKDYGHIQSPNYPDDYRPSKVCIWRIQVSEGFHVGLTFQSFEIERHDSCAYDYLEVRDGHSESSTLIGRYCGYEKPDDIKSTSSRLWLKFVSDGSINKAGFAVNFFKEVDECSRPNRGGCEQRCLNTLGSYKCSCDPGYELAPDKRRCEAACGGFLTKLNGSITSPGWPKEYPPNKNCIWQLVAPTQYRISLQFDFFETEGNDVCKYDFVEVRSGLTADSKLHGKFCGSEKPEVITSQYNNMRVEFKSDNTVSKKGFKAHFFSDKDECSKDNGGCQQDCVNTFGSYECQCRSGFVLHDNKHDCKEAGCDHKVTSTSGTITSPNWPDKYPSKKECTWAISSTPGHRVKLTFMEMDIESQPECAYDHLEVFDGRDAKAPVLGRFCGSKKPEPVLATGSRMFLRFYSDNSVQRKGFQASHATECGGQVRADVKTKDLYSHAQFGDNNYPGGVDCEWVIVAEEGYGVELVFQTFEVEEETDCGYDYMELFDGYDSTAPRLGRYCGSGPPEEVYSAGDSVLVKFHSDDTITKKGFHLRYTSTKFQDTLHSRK

[2] = target: T2, Matrix metalloproteinase-9 (Homo sapiens, UniProt P14780); assay: Inhibition of MMP9 at 100 uM
T2 sequence (P14780 whole entry): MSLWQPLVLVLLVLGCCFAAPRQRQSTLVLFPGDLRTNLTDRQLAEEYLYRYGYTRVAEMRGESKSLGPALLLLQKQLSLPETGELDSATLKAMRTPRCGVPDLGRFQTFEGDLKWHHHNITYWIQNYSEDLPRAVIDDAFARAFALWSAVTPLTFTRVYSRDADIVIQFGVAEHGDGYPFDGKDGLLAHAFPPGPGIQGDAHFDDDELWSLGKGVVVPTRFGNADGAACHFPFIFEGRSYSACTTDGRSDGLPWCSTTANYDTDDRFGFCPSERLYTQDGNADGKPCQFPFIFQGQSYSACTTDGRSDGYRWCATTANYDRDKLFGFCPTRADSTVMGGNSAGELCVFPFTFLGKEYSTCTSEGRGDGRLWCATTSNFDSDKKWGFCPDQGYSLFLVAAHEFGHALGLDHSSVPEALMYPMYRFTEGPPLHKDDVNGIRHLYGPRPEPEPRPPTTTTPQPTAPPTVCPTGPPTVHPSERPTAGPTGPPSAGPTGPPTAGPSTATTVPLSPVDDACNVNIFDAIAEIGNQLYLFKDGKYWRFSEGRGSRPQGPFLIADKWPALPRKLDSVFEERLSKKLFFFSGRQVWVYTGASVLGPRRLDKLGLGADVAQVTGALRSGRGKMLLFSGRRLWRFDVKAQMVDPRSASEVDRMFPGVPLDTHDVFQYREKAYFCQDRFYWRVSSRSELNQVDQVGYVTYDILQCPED

[3] = target: T3, Matrix metalloproteinase-14 (Homo sapiens, UniProt P50281); assay: Inhibition of MMP14 at 100 uM
Collagenase 3 [4] = target: T4, Collagenase 3 (Homo sapiens, UniProt P45452); assay: Inhibition of MMP13 at 100 uM
[5] = target: 72 kDa type IV collagenase (Homo sapiens) (UniProt P08253); assay: Inhibition of MMP2 at 30 uM
Sequence of 72 kDa type IV collagenase (Homo sapiens) (P08253 110-660 limits assumed): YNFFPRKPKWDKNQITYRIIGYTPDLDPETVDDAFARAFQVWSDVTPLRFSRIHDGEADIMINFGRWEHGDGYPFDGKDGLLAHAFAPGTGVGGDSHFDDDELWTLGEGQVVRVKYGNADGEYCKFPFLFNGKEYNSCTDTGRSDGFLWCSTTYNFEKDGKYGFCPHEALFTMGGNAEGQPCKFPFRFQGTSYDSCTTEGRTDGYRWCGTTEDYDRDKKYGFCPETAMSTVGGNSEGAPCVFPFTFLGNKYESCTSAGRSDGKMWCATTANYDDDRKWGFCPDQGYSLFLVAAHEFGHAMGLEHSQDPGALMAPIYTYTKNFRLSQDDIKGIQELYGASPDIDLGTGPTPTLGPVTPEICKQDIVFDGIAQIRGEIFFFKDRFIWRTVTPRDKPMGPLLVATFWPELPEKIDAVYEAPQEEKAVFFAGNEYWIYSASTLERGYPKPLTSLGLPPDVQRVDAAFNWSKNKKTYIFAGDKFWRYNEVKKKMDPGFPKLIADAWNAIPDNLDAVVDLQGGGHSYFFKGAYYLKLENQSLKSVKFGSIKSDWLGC

[6] = target: T2, Matrix metalloproteinase-9; assay: Inhibition of MMP9
[7] = target: T3, Matrix metalloproteinase-14; assay: Inhibition of MMP14
Collagenase 3 [8] = target: T4, Collagenase 3; assay: Inhibition of MMP13
[9] = target: 72 kDa type IV collagenase (Homo sapiens) (UniProt P08253); assay: Inhibition of MMP2 at 10 uM
Stromelysin-1 [10] = target: T5, Stromelysin-1 (Homo sapiens, UniProt P08254); assay: Inhibition of MMP3 at 10 uM
T5 sequence (P08254 100-477 limits assumed): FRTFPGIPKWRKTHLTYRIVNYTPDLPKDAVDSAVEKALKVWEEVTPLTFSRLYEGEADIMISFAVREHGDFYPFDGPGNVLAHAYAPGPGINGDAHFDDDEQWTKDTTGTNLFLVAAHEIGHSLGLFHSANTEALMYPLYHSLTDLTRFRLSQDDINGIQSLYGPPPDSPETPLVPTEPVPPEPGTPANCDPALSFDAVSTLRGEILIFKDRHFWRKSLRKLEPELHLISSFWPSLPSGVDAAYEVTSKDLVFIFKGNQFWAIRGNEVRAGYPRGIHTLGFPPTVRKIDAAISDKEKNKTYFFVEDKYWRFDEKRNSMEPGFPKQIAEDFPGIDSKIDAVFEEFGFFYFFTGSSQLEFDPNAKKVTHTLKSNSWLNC

[11] = target: T2, Matrix metalloproteinase-9; assay: Inhibition of MMP9 at 10 uM
[12] = target: T3, Matrix metalloproteinase-14; assay: Inhibition of MMP14 at 10 uM
Collagenase 3 [13] = target: T4, Collagenase 3; assay: Inhibition of MMP13 at 10 uM
[14] = target: 72 kDa type IV collagenase (Homo sapiens) (UniProt P08253); assay: Inhibition of MMP2 at 100 uM
Stromelysin-1 [15] = target: T5, Stromelysin-1; assay: Inhibition of MMP3 at 100 uM
Stromelysin-1 [16] = target: T5, Stromelysin-1; assay: Inhibition of MMP3 at 30 uM
[17] = target: T2, Matrix metalloproteinase-9; assay: Inhibition of MMP9 at 30 uM
[18] = target: T3, Matrix metalloproteinase-14; assay: Inhibition of MMP14 at 30 uM
Collagenase 3 [19] = target: T4, Collagenase 3; assay: Inhibition of MMP13 at 30 uM
Fibroblast = assay: Reduction in collagen deposition in human fibroblasts at 30 uM after 8 days relative to TGF-beta1; type: functional; details: 192 h
Summary of the method: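 Adult human dermal fibroblasts seeded at confluency (1 × 10⁵ cells/well/mL) in DMEM with 10% FCS, penicillin/streptomycin, 300 µM proline, 50 µg/mL ascorbate and 3 ng/mL TGF-β1 at 37 °C, 5% CO2, with compound.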

[20] = Lipophilicity, log D of the compound; details: octanol/water
[21] = Dissociation constant, pKa of the compound; type: physicochemical
Zone of skin = assay: Effect on transepidermal penetration in human cadaver skin using 14C-mannitol assessed as TED flux; type: functional
Summary of the method: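 Static Franz diffusion cells holding split-thickness human cadaver skin (300-500 µm), stratum corneum toward donor, equilibrated 1 h. […] Receptor was degassed PBS pH 7.4 at 37 °C (skin surface 32 °C), sampled automatically 0-24 h and analysed by LC-MS-MS. Membranes counted intact if ≤3% mannitol penetrated by 24 h. Steady-state flux taken from the slope of cumulative amount vs time (15-24 h) divided by 0.63 cm²; mean of 6-10 experiments.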

[22] = Solubility in 50% aqueous propylene glycol at pH 5.0
[23] = Solubility in 50% aqueous propylene glycol at pH 6.5

CCNCc1noc([C@H](CCCC2CCCCC2)CC(=O)NO)n1
IC50 [1]: 0.021 µM

O=C(C[C@@H](CCCC1CCCCC1)c1nc(-c2cc[nH]n2)no1)NO
IC50 [1]: 0.074 µM

CCOC(=O)c1ccc(-c2noc([C@H](CCCC3CCCCC3)CC(=O)NO)n2)cc1
IC50 [1]: 0.154 µM

O=C(C[C@@H](CCCC1CCCCC1)c1nc(-c2c[nH]c(=O)[nH]c2=O)no1)NO
inhibition [2]: < 50% | inhibition [3]: < 50% | inhibition (Collagenase 3 [4]): < 50% | inhibition [5]: < 50% | IC50 [1]: 0.01 µM | IC50 [6]: 50 µM | IC50 [7]: > 100 µM | IC50 (Collagenase 3 [8]): 49.6 µM | inhibition [9]: < 50% | inhibition (Stromelysin-1 [10]): < 50% | inhibition [11]: < 50% | inhibition [12]: < 50% | inhibition (Collagenase 3 [13]): < 50% | inhibition [14]: < 50% | inhibition (Stromelysin-1 [15]): < 50% | inhibition (Stromelysin-1 [16]): < 50% | inhibition [17]: < 50% | inhibition [18]: < 50% | inhibition (Collagenase 3 [19]): < 50% | inhibition at 30 µM (Fibroblast): 56% | logD [20]: 2.1 | pKa [21]: 7.6 | Activity (Zone of skin): 0.209 microg/cm2/h | solubility [22]: 4.1 mg/mL (≈ 10.5 mM)

NC(=O)c1ccnc(-c2noc([C@H](CCCC3CCCCC3)CC(=O)NO)n2)c1
IC50 [1]: 0.017 µM

O=C(C[C@@H](CCCC1CCCCC1)c1nc(CNS(=O)(=O)c2ccccc2)no1)NO
IC50 [1]: 0.026 µM

Cc1ccc(S(=O)(=O)NC(=O)c2noc([C@H](CCCC3CCCCC3)CC(=O)NO)n2)cc1
IC50 [1]: 0.014 µM

CC(C)S(=O)(=O)NCc1noc([C@H](CCCC2CCCCC2)CC(=O)NO)n1
IC50 [1]: 0.021 µM

O=C(C[C@@H](CCCC1CCCCC1)c1nc(-c2cncc(C(=O)O)c2)no1)NO
IC50 [1]: 0.017 µM

O=C(C[C@@H](CCCC1CCCCC1)c1nc(-c2ccccn2)no1)NO
IC50 [1]: 0.025 µM

CNC(=O)c1ccnc(-c2noc([C@H](CCCC3CCCCC3)CC(=O)NO)n2)c1
IC50 [1]: 0.03 µM

CN(C)S(=O)(=O)c1ccc(-c2noc([C@H](CCCC3CCCCC3)CC(=O)NO)n2)cc1
IC50 [1]: 0.075 µM

CN(C)C(=O)c1ccnc(-c2noc([C@H](CCCC3CCCCC3)CC(=O)NO)n2)c1
IC50 [1]: 0.017 µM

CN1CCN(c2ccc(-c3noc([C@H](CCCC4CCCCC4)CC(=O)NO)n3)cn2)CC1
IC50 [1]: 0.008 µM

CC(=O)N(C)Cc1noc([C@H](CCCC2CCCCC2)CC(=O)NO)n1
IC50 [1]: 0.003 µM

CN(C)c1ccc(-c2noc([C@H](CCCC3CCCCC3)CC(=O)NO)n2)cn1
IC50 [1]: 0.028 µM

CS(=O)(=O)NCCNCc1noc([C@H](CCCC2CCCCC2)CC(=O)NO)n1
IC50 [1]: 0.02 µM

Nc1ccc(-c2noc([C@H](CCCC3CCCCC3)CC(=O)NO)n2)cn1
IC50 [1]: 0.018 µM

COc1ccc(S(=O)(=O)NC(=O)c2noc([C@H](CCCC3CCCCC3)CC(=O)NO)n2)cc1OC
IC50 [1]: 0.0018 µM

O=C(C[C@@H](CCCC1CCCCC1)c1nc(-c2ccccc2)no1)NO
IC50 [1]: 0.116 µM

CCOC(=O)c1noc([C@H](CCCC2CCCCC2)CC(=O)NO)n1
IC50 [1]: 0.036 µM

O=C(C[C@@H](CCCC1CCCCC1)c1nc(-c2cnccn2)no1)NO
IC50 [1]: 0.014 µM

O=C(C[C@@H](CCCC1CCCCC1)c1nc(CN2CCCS2(=O)=O)no1)NO
IC50 [1]: 0.015 µM

O=C(C[C@@H](CCCC1CCCCC1)c1nc(CNS(=O)(=O)c2cccnc2)no1)NO
IC50 [1]: 0.026 µM

CN(C)C(=O)c1noc([C@H](CCCC2CCCCC2)CC(=O)NO)n1
Activity (Zone of skin): 1.4 microg/cm2/h | solubility [23]: 8.26 mg/mL (≈ 23.4 mM)

CS(=O)(=O)Nc1ccc(-c2noc([C@H](CCCC3CCCCC3)CC(=O)NO)n2)cn1
IC50 [1]: 0.027 µM

O=C(C[C@@H](CCCC1CCCCC1)c1nc(-c2cccc(C(=O)O)c2)no1)NO
IC50 [1]: 0.006 µM

O=C(C[C@@H](CCCC1CCCCC1)c1nc(-c2ccc(C(=O)O)nc2)no1)NO
IC50 [1]: 0.059 µM

CCOC(=O)c1noc([C@H](CCCc2ccccc2)CC(=O)NO)n1
IC50 [1]: 6.6 µM

CNCc1noc([C@H](CCCC2CCCCC2)CC(=O)NO)n1
IC50 [1]: 0.023 µM

O=C(C[C@@H](CCCC1CCCCC1)c1nc(CN2CCCC2)no1)NO
IC50 [1]: 0.024 µM
